Square brackets hold non-standard residues; d marks the D form. Ends that are not written are not given here. * marks the point of attachment. FITC = O=C1OC2(c3ccc(O)cc3Oc3cc(O)ccc32)c2ccc(NC(=S)*)cc21; Stearoyl = CCCCCCCCCCCCCCCCCC(=O)*; Palmitoyl = CCCCCCCCCCCCCCCC(=O)*; Myristoyl = CCCCCCCCCCCCCC(=O)*; Aib = CC(C)(N)C(=O)O; Ahx = NCCCCCC(=O)O
How the values were obtained:
HSA = HSA (Homo sapiens, UniProt P02768); assay: Albumin binding affinity by surface plasmon resonance; conditions: for k a / k d: SPR, BIAcoT200 system, HSA; for Kd: human, HSA (human serum albumin), surface plasmon resonance
HSA, sequence (P02768 25-609): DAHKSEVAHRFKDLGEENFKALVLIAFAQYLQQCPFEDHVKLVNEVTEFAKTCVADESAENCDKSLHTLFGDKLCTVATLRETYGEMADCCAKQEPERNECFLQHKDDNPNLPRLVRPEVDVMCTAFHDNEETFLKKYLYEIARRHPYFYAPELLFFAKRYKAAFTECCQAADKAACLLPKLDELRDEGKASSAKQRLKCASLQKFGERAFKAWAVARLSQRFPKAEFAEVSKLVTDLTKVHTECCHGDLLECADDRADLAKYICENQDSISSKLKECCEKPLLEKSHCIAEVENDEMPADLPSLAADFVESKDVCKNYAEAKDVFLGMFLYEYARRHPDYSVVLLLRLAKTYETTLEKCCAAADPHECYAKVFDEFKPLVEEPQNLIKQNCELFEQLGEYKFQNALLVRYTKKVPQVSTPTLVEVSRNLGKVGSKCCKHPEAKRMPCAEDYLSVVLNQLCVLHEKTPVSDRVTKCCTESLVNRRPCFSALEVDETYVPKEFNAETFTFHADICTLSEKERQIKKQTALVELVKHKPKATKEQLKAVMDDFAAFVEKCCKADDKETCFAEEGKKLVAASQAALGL

GK rats = assay: Modified multiple OGTTs; assay type: in vivo
Method in brief: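 Male GK rats (purchased at 6–8 weeks) got one s.c. dose of saline, test compound (10, 30, 90 nmol kg−1) or a reference GLP-1 analog (90 nmol kg−1). Repeated oral glucose challenges followed, the first at 0.5 h after dosing. Glucose was read by glucometer. AUCs were taken for 0–2, 72–74 and 144–146 h, and the percent AUC reduction was calculated versus saline.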

[1] = Pharmacokinetic study in rhesus monkey; assay type: in vivo; conditions: plasma, sc
Method in brief: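 Male rhesus monkeys received one s.c. dose of test compound at 10, 30 or 90 nmol kg−1. Blood was drawn pre-dose and at 1, 2, 4, 8, 24, 36, 48, 72, 96, 120, 144 and 168 h. Intact peptide and free GLP-1 (A8Aib) in plasma were quantified by LC-MS/MS.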

db/db mice [2] = assay: Hypoglycemic duration test; assay type: in vivo; conditions: non-fasted db/db mice
Method in brief: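 Non-fasted db/db mice with free food and water got one s.c. dose of saline, a reference GLP-1 analog (90 nmol kg−1) or test compound (10, 30, 90 nmol kg−1). Tail-vein blood was sampled at 0, 0.5, 1, 2, 4, 8, 24, 36, 48, 72, 120, 168 and 216 h, with glucose by glucometer. Hypoglycemic duration was the time BGL stayed under 8.35 mmol L−1. Data are mean ± SD; one-way ANOVA.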

db/db mice [3] = assay: Chronic in vivo study, 8 weeks, db/db mice; conditions: for ALT / AST / HDL / LDL / LDL/HDL / TC / TG: db/db mice serum, 8 weeks twice-weekly s.c.; for decrease of OGTT AUC after 8 week treatment compared with day 0: n = 8
Method in brief: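 Male db/db mice (purchased at 6–8 weeks, housed six per cage, 12 h light–dark) got twice-weekly s.c. saline, a reference GLP-1 analog (90 nmol kg−1) or test compound (10, 30, 90 nmol kg−1) for eight weeks. Blood biochemical parameters were measured on an automatic biochemical analyzer. Pancreas was paraffin-embedded and H&E-stained. Data are mean ± SD; one-way ANOVA, P < 0.05.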

db/db mice [4] = assay: Oral glucose tolerance test; assay type: in vivo
Method in brief: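 Male db/db mice were fasted overnight and split into five groups. They received saline or test compound s.c. at 10, 30, 90 or 150 nmol kg−1, half an hour before an oral glucose load of 2.0 g kg−1. Blood glucose was read by handheld glucometer before and 15, 30, 60 and 120 min after the load. Data are mean ± SD with one-way ANOVA.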

[5] = Plasma stability test in human plasma with or without HSA; assay type: in vitro ADME
Method in brief: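 Albumin-depleted human plasma was prepared with a blue-dye albumin removal kit. Test peptides at a final 1 mg L−1 were incubated at 37 °C in human plasma with or without HSA. Samples were taken at time points from 0 to 144 h and analysed by LC-MS/MS.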

[6] = single s.c. 10 nmol kg^−1, n = 8
[7] = single s.c. 30 nmol kg^−1, n = 8
[8] = single s.c. 90 nmol kg^−1, n = 8
[9] = human plasma without albumin (HSA-free)

## {FITC-Ahx}-K(Stearoyl)EYEEYEGGGGSGGGGSFNPRH[Aib]EGTFTSDVSSYLEGQAAKEFIAWLVKGRG (N-terminus assumed) [PES03]
HSA
  k a: 12800 M⁻¹ s⁻¹
  k d: 0.0322 s⁻¹
  Kd: 2.51 µM

## {FITC-Ahx}-EYEEYK(Myristoyl)EGGGGSGGGGSFNPRH[Aib]EGTFTSDVSSYLEGQAAKEFIAWLVKGRG (N-terminus assumed) [PES16]
HSA
  k a: 11000 M⁻¹ s⁻¹
  k d: 0.0192 s⁻¹
  Kd: 1.74 µM

## {FITC-Ahx}-EYK(Stearoyl)EEYEGGGGSGGGGSFNPRH[Aib]EGTFTSDVSSYLEGQAAKEFIAWLVKGRG (N-terminus assumed) [PES09]
HSA
  k a: 12100 M⁻¹ s⁻¹
  k d: 0.0531 s⁻¹
  Kd: 4.32 µM

## {FITC-Ahx}-EK(Myristoyl)YEEYEGGGGSGGGGSFNPRH[Aib]EGTFTSDVSSYLEGQAAKEFIAWLVKGRG (N-terminus assumed) [PES04]
HSA
  k a: 1240 M⁻¹ s⁻¹
  k d: 0.0332 s⁻¹
  Kd: 26.7 µM

## {FITC-Ahx}-EYEEYEK(Myristoyl)GGGGSGGGGSFNPRH[Aib]EGTFTSDVSSYLEGQAAKEFIAWLVKGRG (N-terminus assumed) [PES19]
HSA
  k a: 2500 M⁻¹ s⁻¹
  k d: 0.0222 s⁻¹
  Kd: 8.73 µM

## {FITC-Ahx}-K(Myristoyl)EYEEYEGGGGSGGGGSFNPRH[Aib]EGTFTSDVSSYLEGQAAKEFIAWLVKGRG (N-terminus assumed) [PES01]
HSA
  k a: 6900 M⁻¹ s⁻¹
  k d: 0.0182 s⁻¹
  Kd: 2.66 µM

## {FITC-Ahx}-EYEEYK(Stearoyl)EGGGGSGGGGSFNPRH[Aib]EGTFTSDVSSYLEGQAAKEFIAWLVKGRG (N-terminus assumed) [PES18]
HSA
  k a: 11400 M⁻¹ s⁻¹
  k d: 0.036 s⁻¹
  Kd: 3.16 µM

## {FITC-Ahx}-EYK(Myristoyl)EEYEGGGGSGGGGSFNPRH[Aib]EGTFTSDVSSYLEGQAAKEFIAWLVKGRG (N-terminus assumed) [PES07]
HSA
  k a: 8240 M⁻¹ s⁻¹
  k d: 0.0632 s⁻¹
  Kd: 7.61 µM

## {FITC-Ahx}-EYEEK(Palmitoyl)YEGGGGSGGGGSFNPRH[Aib]EGTFTSDVSSYLEGQAAKEFIAWLVKGRG (N-terminus assumed) [PES14]
GK rats; [6]
  AUC-lowering percentage in third OGTT (144–146 h) versus placebo: 22.1%
GK rats; [7]
  AUC-lowering percentage in third OGTT (144–146 h) versus placebo: 31.0%
GK rats; [8]
  AUC-lowering percentage in third OGTT (144–146 h) versus placebo: 44.7%
HSA
  k a: 14500 M⁻¹ s⁻¹
  k d: 0.0101 s⁻¹
  Kd: 0.696 µM
[1]; 10 nmol kg^−1
  half-life: 62.6 h
[1]; 30 nmol kg^−1
  half-life: 78.8 h
[1]; 90 nmol kg^−1
  half-life: 95.1 h
db/db mice [2]; single s.c. 10 nmol kg^−1
  time hypoglycemic effects maintained: more than 120 h
db/db mice [2]; [6]
  decrease of BGL AUC for 0–192 h compared with saline: 38.4%
db/db mice [2]; single s.c. 30 nmol kg^−1
  time hypoglycemic effects maintained: > 168 h
db/db mice [2]; [7]
  decrease of BGL AUC for 0–192 h compared with saline: 49.3%
  duration for BGLs rebound over 8.35 mmol L^−1: 22.3 h
db/db mice [2]; single s.c. 90 nmol kg^−1
  time hypoglycemic effects maintained: > 216 h
db/db mice [2]; [8]
  decrease of BGL AUC for 0–192 h compared with saline: 65.0%
  duration for BGLs rebound over 8.35 mmol L^−1: 50.8 h
db/db mice [2]; single s.c. 30 and 90 nmol kg^−1
  time for BGLs to reach the normoglycemic value: ≤ 2 h
db/db mice [3]; 10 nM kg^−1, mean ± SD n = 8
  ALT: 59.2 ± 2.8 IU L^−1
  AST: 158 ± 12.2 IU L^−1
  HDL: 2.5 ± 0.6 mmol/L
  LDL: 1.6 ± 0.3 mmol/L
  LDL/HDL: 0.64 ± 0.19
  TC: 4.8 ± 0.6 mmol/L
  TG: 1.1 ± 0.1 mmol/L
db/db mice [3]; 30 nM kg^−1, mean ± SD n = 8
  ALT: 55.0 ± 4.0 IU L^−1
  AST: 140 ± 9.9 IU L^−1
  HDL: 2.5 ± 0.5 mmol/L
  LDL: 1.4 ± 0.2 mmol/L
  LDL/HDL: 0.44 ± 0.15
  TC: 4.4 ± 0.3 mmol/L
  TG: 1.0 ± 0.7 mmol/L
db/db mice [3]; db/db mice, 8 weeks, H&E staining, compared with saline
  area and number of pancreatic islets: increased
db/db mice [3]; db/db mice, after 8 week exposure
  reduction of LDL/HDL ratio: up to 47%
db/db mice [3]; db/db mice, chronic treatment 8 weeks, pancreas sections
  insulin immunoreactivity: preserved proper insulin immunoreactivity
db/db mice [3]; db/db mice, twice-weekly s.c. 10 nmol kg^−1, 8 weeks
  decrease of OGTT AUC after 8 week treatment compared with day 0: 17.1%
db/db mice [3]; db/db mice, twice-weekly s.c. 30 nmol kg^−1, 8 weeks
  decrease of OGTT AUC after 8 week treatment compared with day 0: 28.9%
db/db mice [3]; db/db mice, twice-weekly s.c. 90 nmol kg^−1, 8 weeks
  decrease of OGTT AUC after 8 week treatment compared with day 0: 58.2%
db/db mice [3]; db/db mice, twice-weekly s.c. 10, 30 and 90 nmol kg^−1, 56 days, vs saline
  body weight gain, food intake and fat%: obviously reduction
db/db mice [4]; single s.c. 90 nmol kg^−1, AUC0–120 min
  glucose AUC in OGTT: 780.17 nmol/L/min
db/db mice [4]; single s.c. 150 nmol kg^−1, AUC0–120 min
  glucose AUC in OGTT: 738.56 nmol/L/min
[5]; human plasma with HSA
  half-life at 1 mg L^−1: > 72 h
[5]; [9]
  half-life at 1 mg L^−1: 60.1 h

## {FITC-Ahx}-EK(Palmitoyl)YEEYEGGGGSGGGGSFNPRH[Aib]EGTFTSDVSSYLEGQAAKEFIAWLVKGRG (N-terminus assumed) [PES05]
HSA
  k a: 8900 M⁻¹ s⁻¹
  k d: 0.0722 s⁻¹
  Kd: 8.11 µM

## {FITC-Ahx}-EYEEK(Myristoyl)YEGGGGSGGGGSFNPRH[Aib]EGTFTSDVSSYLEGQAAKEFIAWLVKGRG (N-terminus assumed) [PES13]
HSA
  k a: 11000 M⁻¹ s⁻¹
  k d: 0.00422 s⁻¹
  Kd: 0.383 µM
[5]; human plasma with HSA
  half-life at 1 mg L^−1: 68.7 h
[5]; [9]
  half-life at 1 mg L^−1: 64.4 h

## {FITC-Ahx}-EYEEK(Stearoyl)YEGGGGSGGGGSFNPRH[Aib]EGTFTSDVSSYLEGQAAKEFIAWLVKGRG (N-terminus assumed) [PES15]
HSA
  k a: 21800 M⁻¹ s⁻¹
  k d: 0.0112 s⁻¹
  Kd: 0.512 µM
[5]; human plasma with HSA
  half-life at 1 mg L^−1: 56.5 h
[5]; [9]
  half-life at 1 mg L^−1: 48.5 h

## {FITC-Ahx}-EYEK(Stearoyl)EYEGGGGSGGGGSFNPRH[Aib]EGTFTSDVSSYLEGQAAKEFIAWLVKGRG (N-terminus assumed) [PES12]
HSA
  k a: 21700 M⁻¹ s⁻¹
  k d: 0.0531 s⁻¹
  Kd: 2.45 µM

## {FITC-Ahx}-EYEEYK(Palmitoyl)EGGGGSGGGGSFNPRH[Aib]EGTFTSDVSSYLEGQAAKEFIAWLVKGRG (N-terminus assumed) [PES17]
HSA
  k a: 12000 M⁻¹ s⁻¹
  k d: 0.0627 s⁻¹
  Kd: 5.21 µM

## {FITC-Ahx}-EYEEYEK(Stearoyl)GGGGSGGGGSFNPRH[Aib]EGTFTSDVSSYLEGQAAKEFIAWLVKGRG (N-terminus assumed) [PES21]
HSA
  k a: 11400 M⁻¹ s⁻¹
  k d: 0.036 s⁻¹
  Kd: 3.16 µM

## {FITC-Ahx}-EYEK(Myristoyl)EYEGGGGSGGGGSFNPRH[Aib]EGTFTSDVSSYLEGQAAKEFIAWLVKGRG (N-terminus assumed) [PES10]
HSA
  k a: 12900 M⁻¹ s⁻¹
  k d: 0.0328 s⁻¹
  Kd: 2.54 µM

## {FITC-Ahx}-EYEEYEK(Palmitoyl)GGGGSGGGGSFNPRH[Aib]EGTFTSDVSSYLEGQAAKEFIAWLVKGRG (N-terminus assumed) [PES20]
HSA
  k a: 3180 M⁻¹ s⁻¹
  k d: 0.0534 s⁻¹
  Kd: 16.8 µM

## {FITC-Ahx}-EK(Stearoyl)YEEYEGGGGSGGGGSFNPRH[Aib]EGTFTSDVSSYLEGQAAKEFIAWLVKGRG (N-terminus assumed) [PES06]
HSA
  k a: 18800 M⁻¹ s⁻¹
  k d: 0.0922 s⁻¹
  Kd: 4.9 µM

## {FITC-Ahx}-EYK(Palmitoyl)EEYEGGGGSGGGGSFNPRH[Aib]EGTFTSDVSSYLEGQAAKEFIAWLVKGRG (N-terminus assumed) [PES08]
HSA
  k a: 26700 M⁻¹ s⁻¹
  k d: 0.0942 s⁻¹
  Kd: 3.53 µM

## {FITC-Ahx}-EYEK(Palmitoyl)EYEGGGGSGGGGSFNPRH[Aib]EGTFTSDVSSYLEGQAAKEFIAWLVKGRG (N-terminus assumed) [PES11]
HSA
  k a: 8380 M⁻¹ s⁻¹
  k d: 0.0782 s⁻¹
  Kd: 9.33 µM

Reference: PMC9049141 (RSC Advances, 2020)
